Test results: PMC10233671 (ACS Omega, 2023)
Converted amounts (≈) assume the structure as drawn.

Key:
Msmeg CIII2CIV2 = Msmeg CIII2CIV2 (Mycolicibacterium smegmatis, UniProt A0R052+I7GD61); assay: Oxygen consumption assay with purified CIII2CIV2; type: biochemical, Mycobacterium smegmatis
mitochondrial complex I = mitochondrial complex I (Bos taurus, UniProt P03887+P17694+P42026); assay: Bos taurus complex I activity assay; type: biochemical; settings: 10 μM, SMPs
Summary of the method: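 Complex I from bovine heart sub-mitochondrial particles, prepared at 4 °C from isolated mitochondria and cleared at 16,000g. In a 96-well plate, SMPs were mixed with 10 μM test compound or positive control (rotenone, antimycin A or KCN). The reaction was started by injecting 200 μM NADH. NADH oxidation was followed at 340 nm for 8 min.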

[1] = target: bovine mitochondrial cytochrome bc1 (complex III) (Bos taurus, UniProt P00157); assay: Oxygen consumption assay with bovine heart sub-mitochondrial particles; type: biochemical
[2] = target: T1, mitochondrial CIII2 (cytochrome bc1) (Candida albicans, UniProt P0C8L0); assay: C. albicans complex III activity assay; type: biochemical; settings: 10 and 1 μM
T1 sequence (P0C8L0 1-387): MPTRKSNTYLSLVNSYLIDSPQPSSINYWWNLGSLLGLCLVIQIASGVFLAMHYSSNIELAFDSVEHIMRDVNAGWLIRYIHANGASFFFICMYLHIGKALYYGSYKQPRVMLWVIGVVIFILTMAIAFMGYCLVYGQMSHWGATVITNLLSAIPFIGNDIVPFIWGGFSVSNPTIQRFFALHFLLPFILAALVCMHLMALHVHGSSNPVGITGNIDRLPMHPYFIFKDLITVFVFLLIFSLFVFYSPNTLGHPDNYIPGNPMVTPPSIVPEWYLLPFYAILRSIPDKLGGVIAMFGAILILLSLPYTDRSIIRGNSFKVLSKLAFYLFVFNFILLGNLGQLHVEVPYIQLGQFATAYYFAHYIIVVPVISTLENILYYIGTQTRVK

Mtb H37Rv = settings: reported value; cited from earlier work
[3] = cited from earlier work
[4] = system: viable mycobacteria in the sputum; settings: phase 2a multiple-dose trial; cited from earlier work

Sequence of mitochondrial complex I (P03887 whole entry): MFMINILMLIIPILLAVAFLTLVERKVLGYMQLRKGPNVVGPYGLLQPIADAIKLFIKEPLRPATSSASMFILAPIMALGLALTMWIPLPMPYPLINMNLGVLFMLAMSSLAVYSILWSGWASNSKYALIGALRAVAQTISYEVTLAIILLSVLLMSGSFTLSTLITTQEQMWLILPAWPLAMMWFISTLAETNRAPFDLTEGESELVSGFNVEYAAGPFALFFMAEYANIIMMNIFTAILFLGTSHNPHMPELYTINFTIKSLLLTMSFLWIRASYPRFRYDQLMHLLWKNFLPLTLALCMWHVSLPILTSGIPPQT
Sequence of mitochondrial complex I (P42026 38-216): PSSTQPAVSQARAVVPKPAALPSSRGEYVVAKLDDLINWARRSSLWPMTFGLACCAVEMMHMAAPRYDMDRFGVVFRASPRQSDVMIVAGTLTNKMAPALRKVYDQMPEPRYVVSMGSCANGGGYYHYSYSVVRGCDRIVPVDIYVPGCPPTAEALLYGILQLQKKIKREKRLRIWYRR
Sequence of mitochondrial complex I (P17694 34-463): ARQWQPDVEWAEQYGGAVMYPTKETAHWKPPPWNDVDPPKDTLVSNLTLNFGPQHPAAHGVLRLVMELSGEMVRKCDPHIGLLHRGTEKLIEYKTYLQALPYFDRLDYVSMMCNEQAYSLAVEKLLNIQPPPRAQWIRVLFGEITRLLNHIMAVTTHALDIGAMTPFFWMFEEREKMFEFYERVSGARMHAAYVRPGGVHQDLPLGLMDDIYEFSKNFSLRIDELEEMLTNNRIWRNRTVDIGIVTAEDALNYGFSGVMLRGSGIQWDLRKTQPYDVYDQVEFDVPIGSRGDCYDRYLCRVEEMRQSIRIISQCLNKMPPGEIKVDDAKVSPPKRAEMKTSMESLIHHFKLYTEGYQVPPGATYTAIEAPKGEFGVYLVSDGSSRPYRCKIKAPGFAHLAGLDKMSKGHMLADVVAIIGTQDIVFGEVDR

In the case of `CCc1nc2ccc(Cl)cn2c1C(=O)NCc1ccc(N2CCC(c3ccc(OC(F)(F)F)cc3)CC2)cc1` [Compound Q203], the IC50 (Msmeg CIII2CIV2) is reported as 99 ± 32 nM, the “inhibition of / binding to mitochondrial complex I” value (mitochondrial complex I) is reported as “do not inhibit” and the “activity against bovine mitochondrial cytochrome bc1” value [1] is reported as “did not show activity”. For the same molecule, the “inhibition in SMPs” value ([1]; 1 μM) was “no inhibition was detected”, the “inhibition in SMPs” value ([1]; 10 μM) was “some inhibition” and the inhibition at 10 µM ([1]; read-out: inhibition of complex III in SMPs) was 80%. The “inhibition of purified C. albicans CIII2” value [2] was “No inhibition was observed”, the MIC50 (Mtb H37Rv) was 2.7 nM (≈ 1.5 ng/mL) and the half-life [3] was 13.38 ± 9.4704 days. For the same molecule, the “early bactericidal activity” value [4] was “dose-dependent reduction in the load of viable mycobacteria in the sputum”.
